Laboratory results reported in ChEMBL document CHEMBL4196175, “First SAR Study for Overriding NRAS Mutant Driven Acute Myeloid Leukemia” (J Med Chem, 2018).
The source made the active and inactive calls. The rule behind the calls is not given here.

Assays:
[1] = Metabolic stability in human liver microsomes assessed as compound remaining at 1 uM after 30 mins; format: ADME, microsome; conditions: read-out: Stability
[2] = Metabolic stability in dog liver microsomes assessed as compound remaining at 1 uM after 30 mins; format: ADME, Canis lupus familiaris, microsome; conditions: read-out: Stability
[3] = Metabolic stability in rat liver microsomes assessed as compound remaining at 1 uM after 30 mins; format: ADME, microsome; conditions: read-out: Stability
[4] = Metabolic stability in mouse liver microsomes assessed as compound remaining at 1 uM after 30 mins; format: ADME, microsome; conditions: read-out: Stability
CYP1A2 = biological target: T1, CYP1A2 (Homo sapiens, UniProt P05177); experiment: Inhibition of CYP1A2 (unknown origin) assessed as activity remaining at 10 uM relative to control; format: ADME; conditions: read-out: Activity
T1 sequence (P05177 whole entry): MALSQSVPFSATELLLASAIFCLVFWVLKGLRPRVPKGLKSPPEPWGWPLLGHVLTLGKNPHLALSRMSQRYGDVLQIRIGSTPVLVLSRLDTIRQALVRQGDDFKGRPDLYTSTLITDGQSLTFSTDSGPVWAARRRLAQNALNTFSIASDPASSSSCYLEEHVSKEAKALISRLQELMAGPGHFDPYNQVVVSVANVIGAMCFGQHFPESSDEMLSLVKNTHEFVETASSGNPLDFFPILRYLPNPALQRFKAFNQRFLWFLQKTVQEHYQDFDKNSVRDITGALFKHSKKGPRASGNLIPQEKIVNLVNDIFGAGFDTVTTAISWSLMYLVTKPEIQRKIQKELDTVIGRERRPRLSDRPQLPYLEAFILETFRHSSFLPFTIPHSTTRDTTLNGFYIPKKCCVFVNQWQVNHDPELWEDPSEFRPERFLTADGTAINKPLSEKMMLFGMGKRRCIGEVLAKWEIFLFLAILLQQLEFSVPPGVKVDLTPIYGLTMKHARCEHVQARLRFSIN

[5] = biological target: T2, Mitogen-activated protein kinase kinase kinase kinase 2 (Mus musculus) (UniProt Q61161); experiment: Inhibition of GCK in mouse BA/F3 cells harboring NRAS-G12D mutant assessed as reduction in JNK phosphorylation at T183/Y185 at 1 uM after 2 hrs by Western blot analysis; format: cell-based
T2 sequence (whole entry): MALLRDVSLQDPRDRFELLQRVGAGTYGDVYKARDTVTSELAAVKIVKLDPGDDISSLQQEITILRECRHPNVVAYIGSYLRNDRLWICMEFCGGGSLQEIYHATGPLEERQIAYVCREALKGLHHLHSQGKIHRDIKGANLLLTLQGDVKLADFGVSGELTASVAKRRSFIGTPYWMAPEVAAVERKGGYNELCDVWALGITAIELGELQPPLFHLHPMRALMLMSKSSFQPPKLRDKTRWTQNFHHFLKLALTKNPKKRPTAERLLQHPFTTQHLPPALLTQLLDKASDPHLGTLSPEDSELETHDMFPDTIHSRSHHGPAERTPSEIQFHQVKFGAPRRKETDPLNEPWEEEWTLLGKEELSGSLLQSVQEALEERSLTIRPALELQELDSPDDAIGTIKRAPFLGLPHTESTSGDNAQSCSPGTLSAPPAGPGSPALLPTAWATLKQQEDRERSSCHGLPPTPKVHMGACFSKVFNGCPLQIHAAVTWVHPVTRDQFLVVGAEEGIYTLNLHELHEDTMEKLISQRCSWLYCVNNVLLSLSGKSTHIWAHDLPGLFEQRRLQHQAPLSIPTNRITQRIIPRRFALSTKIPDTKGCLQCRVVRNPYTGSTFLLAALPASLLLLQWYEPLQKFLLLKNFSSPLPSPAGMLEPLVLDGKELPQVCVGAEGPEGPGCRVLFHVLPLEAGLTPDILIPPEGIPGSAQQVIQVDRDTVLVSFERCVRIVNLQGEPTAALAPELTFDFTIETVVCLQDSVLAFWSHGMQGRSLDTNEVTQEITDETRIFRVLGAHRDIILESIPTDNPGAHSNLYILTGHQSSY
Outline: (§1)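 Ba/F3-NRAS-G12D or OCI-AML3 cells exposed 2 h to compounds (1 µM, or a dose series in OCI-AML3); phospho-p70S6K1, phospho-AKT S473, phospho-JNK and phospho-p38 assessed by western blot, actin as loading control.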

[6] = biological target: T2, Mitogen-activated protein kinase kinase kinase kinase 2 (Mus musculus); experiment: Inhibition of GCK in mouse BA/F3 cells harboring NRAS-G12D mutant assessed as reduction in p38 phosphorylation at Thr180/Tyr182 at 1 uM after 2 hrs by Western blot analysis; format: cell-based; outline: as §1
Activated CDC42 kinase 1 = Activated CDC42 kinase 1 (Homo sapiens, UniProt Q07912); experiment: Inhibition of ACK1 in human OCI-AML3 cells harboring NRAS Q61L mutant assessed as reduction in P70S6K1 phosphorylation at Thr421/Ser424 at 1 uM after 2 hrs by Western blot analysis; format: cell-based; outline: as §1
[7] = biological target: T3, Mitogen-activated protein kinase kinase kinase kinase 2 (Homo sapiens) (UniProt Q12851); experiment: Inhibition of GCK in human OCI-AML3 cells harboring NRAS Q61L mutant assessed as reduction in JNK phosphorylation at T183/Y185 at 1 uM after 2 hrs by Western blot analysis; format: cell-based; outline: as §1
T3 sequence (whole entry): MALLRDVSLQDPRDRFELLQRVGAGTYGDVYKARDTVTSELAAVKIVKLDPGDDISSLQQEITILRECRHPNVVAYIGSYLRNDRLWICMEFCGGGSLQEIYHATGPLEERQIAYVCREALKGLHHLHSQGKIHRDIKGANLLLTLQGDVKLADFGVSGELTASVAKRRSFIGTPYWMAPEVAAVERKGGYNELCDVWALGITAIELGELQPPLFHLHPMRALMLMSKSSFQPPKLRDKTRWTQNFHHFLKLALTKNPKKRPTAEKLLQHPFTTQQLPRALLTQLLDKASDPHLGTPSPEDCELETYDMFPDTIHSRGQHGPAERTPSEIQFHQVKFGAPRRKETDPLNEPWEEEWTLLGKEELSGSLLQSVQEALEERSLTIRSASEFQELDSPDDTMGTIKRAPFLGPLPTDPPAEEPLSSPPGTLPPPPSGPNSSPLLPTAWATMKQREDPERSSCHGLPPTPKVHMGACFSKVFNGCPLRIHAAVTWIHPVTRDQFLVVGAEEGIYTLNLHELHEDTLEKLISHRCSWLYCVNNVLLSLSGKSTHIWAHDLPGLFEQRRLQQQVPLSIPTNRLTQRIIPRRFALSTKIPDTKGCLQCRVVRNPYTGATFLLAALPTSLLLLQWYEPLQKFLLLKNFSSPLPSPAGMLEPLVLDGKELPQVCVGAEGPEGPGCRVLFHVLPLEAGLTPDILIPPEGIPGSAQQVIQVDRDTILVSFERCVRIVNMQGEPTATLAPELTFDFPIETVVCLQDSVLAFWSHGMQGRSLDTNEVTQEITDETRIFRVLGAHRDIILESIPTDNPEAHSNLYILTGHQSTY

OCI-AML-3 = experiment: Inhibition of anchorage-independent cell growth in human OCI-AML3 cells harboring NRAS Q61L mutant assessed as reduction in colony number at 0.1 to 1 uM after 14 days by iodonitrotetrazolium chloride staining-based soft agar assay; format: functional
Outline: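 OCI-AML3 cells embedded in 0.7% low-melting agar, incubated 2 weeks with compound at 0.1 or 1 µM; colony number and colony size per well measured by automated image analysis; n = 3 per condition, SD, one-way ANOVA.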

Chain of Activated CDC42 kinase 1 (Q07912 whole entry, looked up): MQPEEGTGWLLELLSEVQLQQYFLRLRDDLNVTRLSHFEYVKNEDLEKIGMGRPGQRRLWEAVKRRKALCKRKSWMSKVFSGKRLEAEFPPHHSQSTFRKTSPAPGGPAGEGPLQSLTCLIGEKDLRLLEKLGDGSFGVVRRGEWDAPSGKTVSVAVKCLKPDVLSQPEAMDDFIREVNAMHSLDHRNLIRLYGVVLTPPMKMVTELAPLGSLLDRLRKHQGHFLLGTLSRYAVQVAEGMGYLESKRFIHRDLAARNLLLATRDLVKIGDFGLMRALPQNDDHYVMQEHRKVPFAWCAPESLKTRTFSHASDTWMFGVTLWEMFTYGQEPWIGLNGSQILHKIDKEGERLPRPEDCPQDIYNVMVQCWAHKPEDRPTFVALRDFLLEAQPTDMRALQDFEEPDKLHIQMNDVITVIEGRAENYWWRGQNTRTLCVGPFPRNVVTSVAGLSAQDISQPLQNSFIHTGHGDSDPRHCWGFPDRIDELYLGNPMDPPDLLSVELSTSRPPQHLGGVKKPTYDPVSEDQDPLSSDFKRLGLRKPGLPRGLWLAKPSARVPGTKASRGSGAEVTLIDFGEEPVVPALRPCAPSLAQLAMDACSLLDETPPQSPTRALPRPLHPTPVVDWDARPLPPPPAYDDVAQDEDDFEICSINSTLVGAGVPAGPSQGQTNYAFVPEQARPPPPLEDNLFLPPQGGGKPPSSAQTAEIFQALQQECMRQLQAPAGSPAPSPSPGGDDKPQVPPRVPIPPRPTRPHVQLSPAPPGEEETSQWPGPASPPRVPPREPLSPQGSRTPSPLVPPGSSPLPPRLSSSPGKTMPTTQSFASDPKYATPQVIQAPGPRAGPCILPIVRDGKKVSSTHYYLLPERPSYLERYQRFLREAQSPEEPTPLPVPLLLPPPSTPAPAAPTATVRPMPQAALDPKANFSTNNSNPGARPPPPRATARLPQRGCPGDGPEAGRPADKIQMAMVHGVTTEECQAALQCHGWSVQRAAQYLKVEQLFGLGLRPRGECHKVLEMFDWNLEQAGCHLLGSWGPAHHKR

Compound	remaining at 0.5 h, 1 µM [1] [%]	remaining at 0.5 h, 1 µM [2] [%]	remaining at 0.5 h, 1 µM [3] [%]	remaining at 0.5 h, 1 µM [4] [%]	activity at 10 µM (CYP1A2) [%]	reduction in JNK phosphorylation (active/inactive call) [5]	reduction in p38 phosphorylation (qualitative call) [6]	inhibition (Activated CDC42 kinase 1)	reduction in JNK phosphorylation (qualitative call) [7]	growth inhibition (GI) (OCI-AML-3)
Cc1ccc(NC(=O)c2cccc(C(F)(F)F)c2)cc1N1Cc2cnc(N)nc2N(C)C1=O	84.4	67.9	81.3	80	89.2	Active	Active	Active	Active	Active
CCN1CCN(C(=O)c2ccc(Nc3ncc4c(n3)N(C)C(=O)N(c3cc(NC(=O)c5cccc(C(F)(F)F)c5)ccc3C)C4)cn2)CC1	24.6	23.3	38.3	24.2	81.8	Active	Active	Active	Active	–
Cc1ccc(Nc2ncc3c(n2)N(C)C(=O)N(c2cc(NC(=O)c4ccc(CN5CCC(N(C)C)C5)c(C(F)(F)F)c4)ccc2C)C3)cn1 (centres undefined)	57.5	43.1	76.5	58.7	67.5	Active	Active	Active	Active	Active
Cc1cc(Nc2ncc3c(n2)N(C)C(=O)N(c2cc(NC(=O)c4cccc(C(F)(F)F)c4)ccc2C)C3)n(C)n1	69.2	69.9	82.3	74.7	88.2	Active	Active	Active	Active	–
CC(=O)N1CCN(c2ccc(Nc3ncc4c(n3)N(C)C(=O)N(c3cc(NC(=O)c5cccc(C(F)(F)F)c5)ccc3C)C4)cn2)CC1	47.3	38	75.4	49.1	87.2	–	–	–	–	Active
